According to ChEMBL document CHEMBL1123691, “Multisubstrate inhibitors of dopamine beta-hydroxylase. 2. Structure-activity relationships at the phenethylamine binding site” (J Med Chem, 1987):
One block for each compound: values may come before it.

Columns and labels:
Rattus norvegicus [1] = test: Mean arterial blood pressure at 4 hr post drug at ip dose of 50 mg/kg for the indicated number of SHR (spontaneous hypertensive rats) relative to blood pressure before dosing; format: functional; conditions: route intraperitoneal
In short: (§1)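 Male Okamoto-Aoki SHR, 16–18 weeks, 275-310 g. Femoral artery cannulated under methohexital (10 mg/kg iv), with 2 h recovery, unrestrained. Drug given ip in 20% DMF or po as suspension in 5% PEG 400/1% methocel. BP recorded every 0.5 h for 5–6 h. Mean arterial BP change at 4 h versus predose; mean ± SEM, n rats; vehicle controls run in parallel.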

[2] = target: T1, Dopamine beta-hydroxylase (Bos taurus) (UniProt P15101); test: Inhibitor dissociation constant vs. tyramine substrate against Dopamine beta hydroxylase at pH 4.5.
T1 sequence (whole entry): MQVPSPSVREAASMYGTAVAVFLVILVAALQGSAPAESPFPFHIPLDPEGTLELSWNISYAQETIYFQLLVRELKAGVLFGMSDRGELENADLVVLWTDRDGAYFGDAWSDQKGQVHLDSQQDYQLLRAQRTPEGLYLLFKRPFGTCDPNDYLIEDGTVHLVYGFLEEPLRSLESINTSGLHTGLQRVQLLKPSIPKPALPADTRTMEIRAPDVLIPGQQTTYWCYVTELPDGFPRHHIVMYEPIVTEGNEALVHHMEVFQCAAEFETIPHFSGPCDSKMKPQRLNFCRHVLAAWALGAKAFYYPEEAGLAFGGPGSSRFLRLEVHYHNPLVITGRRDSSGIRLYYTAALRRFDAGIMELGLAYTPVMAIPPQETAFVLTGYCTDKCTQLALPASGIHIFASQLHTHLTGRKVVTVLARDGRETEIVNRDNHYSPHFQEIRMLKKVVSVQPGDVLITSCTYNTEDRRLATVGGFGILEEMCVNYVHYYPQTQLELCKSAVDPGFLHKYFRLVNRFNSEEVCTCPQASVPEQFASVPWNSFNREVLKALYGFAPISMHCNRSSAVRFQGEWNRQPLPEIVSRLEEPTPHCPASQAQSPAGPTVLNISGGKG
In short: (§2)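 Homogeneous purified DBH with specific activity 25-42 units/mg, with tyramine as the varied substrate. The pH 4.5 condition is predominantly ordered: phenethylamine binds before oxygen. The pH 6.6 condition is random. Kis is from standard competitive/noncompetitive kinetic fits, reported as mean ± SEM.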

[3] = target: T2, Dopamine beta-hydroxylase (Bos taurus, UniProt P15101); test: Inhibitory Concentration against bovine Dopamine beta hydroxylase (DBH); Range is between (0.060-0.0877).
T2 sequence (P15101 whole entry): T1 sequence (whole entry)

[4] = target: T1, Dopamine beta-hydroxylase (Bos taurus); test: Inhibitor dissociation constant vs. tyramine substrate against Dopamine beta hydroxylase at pH 6.6; in short: as §2
Rattus norvegicus [5] = test: Change in DA/NE (Dopamine/Norepinephrine) ratio after oral dosing (50 mg/kg); format: functional
In short: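 Adult male Okamoto-Aoki SHR given vehicle (5% PEG 400, 1% methocel) or suspended drug orally, two doses 18 h apart. Mesenteric arteries taken 2 h after second dose and homogenized in 0.4 M HClO4 with Na2S2O5 and EDTA at 0 °C. Supernatant incubated 60 min at 37 °C with rat liver COMT and [methyl-3H]-S-adenosylmethionine, pH 9.6 Tris; DA and NE measured.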

[6] = Partition coefficient (logP); format: physicochemical; conditions: octanol/water
In short: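 Octanol/pH 7.4 phosphate buffer partitioning at four concentrations, with UV assay of each phase. D taken at infinite dilution by linear regression. pKa by titration in 2:1 MeOH-H2O.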

[7] = target: T2, Dopamine beta-hydroxylase
[8] = target: T2, Dopamine beta-hydroxylase; remark: listed apart in the source
[9] = target: T1, Dopamine beta-hydroxylase (Bos taurus); test: Percent inhibition against bovine Dopamine beta hydroxylase (DBH) at 10E-4 M
In short: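 DBH activity measured in the presence of 10^-4 M compound; result expressed as percent inhibition.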

[10] = target: T2, Dopamine beta-hydroxylase; test: […] against bovine Dopamine beta hydroxylase […]; Range is between (4.2-5.3).
[11] = target: T2, Dopamine beta-hydroxylase; test: […] against bovine Dopamine beta hydroxylase […]; Range is between (1.8-2.6).
[12] = target: T2, Dopamine beta-hydroxylase; test: Inhibitory Concentration against bovine Dopamine beta hydroxylase (DBH); Range is between (36-102)
Rattus norvegicus [13] = test: Mean arterial blood pressure at 4 hr post drug at ip dose of 100 mg/kg for the indicated number of SHR (spontaneous hypertensive rats) relative to blood pressure before dosing; format: functional; conditions: route intraperitoneal; in short: as §1
[14] = target: T2, Dopamine beta-hydroxylase; remark: listed apart in the source
[15] = target: T2, Dopamine beta-hydroxylase; remark: listed apart in the source
[16] = target: T2, Dopamine beta-hydroxylase; remark: listed apart in the source
[17] = target: T2, Dopamine beta-hydroxylase; test: Inhibitory Concentration against bovine Dopamine beta hydroxylase (DBH); Range is between (23-41).
[18] = target: T2, Dopamine beta-hydroxylase; remark: listed apart in the source
[19] = target: T2, Dopamine beta-hydroxylase; test: Inhibitory Concentration against bovine Dopamine beta hydroxylase (DBH); Range is between (21-37).
[20] = target: T2, Dopamine beta-hydroxylase; test: Inhibitory Concentration against bovine Dopamine beta hydroxylase (DBH); Range is between (7-38).
[21] = target: T2, Dopamine beta-hydroxylase; remark: listed apart in the source
[22] = target: T2, Dopamine beta-hydroxylase; remark: listed apart in the source
[23] = target: T1, Dopamine beta-hydroxylase (Bos taurus); test: Inhibitor dissociation constant vs. tyramine substrate against Dopamine beta hydroxylase at pH 6.0
In short: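 Purified homogeneous DBH, specific activity 25-42 units/mg, assayed at pH 6.0 with tyramine as the varied substrate. Kis taken as slope inhibition constant from Cleland COMP/NONCOMP fits; mean ± SEM.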

[24] = target: T2, Dopamine beta-hydroxylase; remark: listed apart in the source
[25] = target: T2, Dopamine beta-hydroxylase; test: Inhibitory Concentration against bovine Dopamine beta hydroxylase (DBH); Range is between (1.7-2.4)
[26] = target: T2, Dopamine beta-hydroxylase; remark: listed apart in the source
[27] = target: T2, Dopamine beta-hydroxylase; test: Inhibitory Concentration against bovine Dopamine beta hydroxylase (DBH); Range is between (10-14).
Rattus norvegicus [28] = test: Mean arterial blood pressure at 4 hr post drug at po dose of 50 mg/kg for the indicated number of SHR (spontaneous hypertensive rats) relative to blood pressure before dosing (expt. no. 12); format: functional; in short: as §1
Rattus norvegicus [29] = test: Mean arterial blood pressure at 4 hr post drug at po dose of 50 mg/kg for the indicated number of SHR (spontaneous hypertensive rats) relative to blood pressure before dosing (expt. no. 13); format: functional; conditions: dose 100 mg/kg, in the assay text read “100 mg/kg” for “50 mg/kg”; in short: as §1
[30] = target: T2, Dopamine beta-hydroxylase; test: Inhibitory Concentration against bovine Dopamine beta hydroxylase (DBH); Range is between (56-72).
[31] = target: T2, Dopamine beta-hydroxylase; remark: listed apart in the source
[32] = target: T2, Dopamine beta-hydroxylase; remark: listed apart in the source
[33] = target: T2, Dopamine beta-hydroxylase; remark: listed apart in the source
[34] = target: T2, Dopamine beta-hydroxylase; remark: listed apart in the source
[35] = target: T2, Dopamine beta-hydroxylase; remark: listed apart in the source
[36] = target: T2, Dopamine beta-hydroxylase; test: Inhibitory Concentration against bovine Dopamine beta hydroxylase (DBH); Range is between (4.9-6.5)
[37] = target: T2, Dopamine beta-hydroxylase; remark: listed apart in the source
[38] = target: T2, Dopamine beta-hydroxylase; remark: listed apart in the source
[39] = target: T2, Dopamine beta-hydroxylase; remark: listed apart in the source
[40] = target: T2, Dopamine beta-hydroxylase; remark: listed apart in the source

SMILES: Oc1c(F)cc(Cn2cc[nH]c2=S)cc1F
Decrease (Rattus norvegicus [1]): 36 mmHg
Kis [2]: 0.0057 µM
IC50 [3]: 0.074 µM
Kis [4]: 0.039 µM
Increase (Rattus norvegicus [5]): 165%
logP [6]: 1.08

SMILES: S=c1[nH]ccn1Cc1cc(Cl)cc(Cl)c1
Increase (Rattus norvegicus [5]): 197%
logP [6]: 1.78
IC50 [7]: 2.4 µM

SMILES: COc1c(Cl)cc(Cn2cc[nH]c2=S)cc1Cl
IC50 [8]: 47 µM

SMILES: COc1ccc(Cn2cc[nH]c2=S)cc1C
inhibition [9]: 72%

SMILES: COc1ccc(Cn2cc[nH]c2=S)cc1OC
inhibition [9]: 15%

SMILES: Fc1cc(F)cc(CCCn2cc[nH]c2=S)c1
IC50 [10]: 4.7 µM

SMILES: S=c1[nH]ccn1CCCc1cc(Cl)cc(Cl)c1
IC50 [11]: 2.1 µM

SMILES: Oc1cc(Cl)c(Cn2cc[nH]c2=S)c(Cl)c1
IC50 [12]: 75 µM

SMILES: Oc1c(Cl)cc(Cn2cc[nH]c2=S)cc1Cl
Decrease (Rattus norvegicus [13]): 28 mmHg
Increase (Rattus norvegicus [5]): 12%
IC50 [14]: 0.68 µM

SMILES: S=c1[nH]ccn1Cc1ccc(Cl)cc1Cl
IC50 [20]: 17 µM

SMILES: COc1c(F)cc(Cn2cc[nH]c2=S)cc1F
IC50 [21]: 36 µM

SMILES: Cc1cccc(C)c1Cn1cc[nH]c1=S
inhibition [9]: 5%

SMILES: COc1cc(Cl)c(Cn2cc[nH]c2=S)c(Cl)c1
inhibition [9]: 32%

SMILES: COc1ccccc1Cn1cc[nH]c1=S
inhibition [9]: 68%

SMILES: COc1ccc(Cn2cc[nH]c2=S)cc1C(F)(F)F
inhibition [9]: 29%

SMILES: Fc1cc(F)cc(Cn2cc[nH]c2=S)c1
Decrease (Rattus norvegicus [1]): 50 mmHg
Kis [2]: 0.041 µM
Increase (Rattus norvegicus [5]): 407%
logP [6]: 1.98
Decrease (Rattus norvegicus [28]): 22 mmHg
Decrease (Rattus norvegicus [29]): 28 mmHg

SMILES: COc1cccc(OC)c1Cn1cc[nH]c1=S
inhibition [9]: 10%

SMILES: S=c1[nH]ccn1Cc1c(Cl)cccc1Cl
inhibition [9]: 7%

SMILES: Cc1ccccc1Cn1cc[nH]c1=S
inhibition [9]: 15%

SMILES: Oc1c(F)c(F)c(Cn2cc[nH]c2=S)c(F)c1F
IC50 [30]: 62 µM

SMILES: S=c1[nH]ccn1Cc1cccc(Cl)c1Cl
IC50 [32]: 52 µM

SMILES: COc1ccc(Cn2cc[nH]c2=S)cc1[N+](=O)[O-]
IC50 [34]: 359 µM

SMILES: S=c1[nH]ccn1Cc1cc(Cl)ccc1Cl
IC50 [37]: 97 µM

SMILES: COc1ccc(Cn2cc[nH]c2=S)cc1F
inhibition [9]: 67%

SMILES: S=c1[nH]ccn1Cc1c(Cl)cc(Cl)cc1Cl
IC50 [40]: 102 µM

Now from value to compound, other results behind:

IC50 [15]: 53 µM
SMILES: O=[N+]([O-])c1ccc(Cn2cc[nH]c2=S)cc1

IC50 [16]: 47 µM
SMILES: Fc1ccc(Cn2cc[nH]c2=S)cc1

IC50 [17]: 31 µM
SMILES: O=[N+]([O-])c1cc(Cn2cc[nH]c2=S)ccc1O

IC50 [18]: 148 µM
SMILES: Oc1cccc(Cn2cc[nH]c2=S)c1

IC50 [19]: 28 µM
SMILES: S=c1[nH]ccn1Cc1ccc(Cl)c(Cl)c1

logP [6]: 1.12
IC50 [22]: 1.5 µM
SMILES: Oc1ccc(Cn2cc[nH]c2=S)cc1F
Decrease (Rattus norvegicus [13]): 32 mmHg
Increase (Rattus norvegicus [5]): 78%

inhibition [9]: 34%
Kis [23]: 9.77 µM
SMILES: Cc1ccc(Cn2cc[nH]c2=S)cc1

IC50 [24]: 157 µM
SMILES: COc1cccc(Cn2cc[nH]c2=S)c1

IC50 [25]: 2 µM
SMILES: Oc1ccc(Cn2cc[nH]c2=S)cc1Cl

IC50 [26]: 121 µM
SMILES: Oc1ccc(Cn2cc[nH]c2=S)cc1C(F)(F)F

inhibition [9]: 60%
SMILES: COc1ccc(Cn2cc[nH]c2=S)cc1Br

inhibition [9]: 1%
SMILES: O=C(O)c1ccc(Cn2ccnc2S)cc1

IC50 [27]: 12 µM
SMILES: S=c1[nH]ccn1Cc1cccc(Cl)c1

inhibition [9]: 25%
Kis [23]: 9.04 µM
SMILES: FC(F)(F)c1ccc(Cn2cc[nH]c2=S)cc1

Kis [23]: 0.83 µM
SMILES: S=c1[nH]ccn1Cc1ccccc1

inhibition [9]: 6%
SMILES: OCc1ccc(Cn2ccnc2S)cc1

inhibition [9]: 7%
SMILES: COc1ccc(Cn2ccnc2S)cc1S(N)(=O)=O

logP [6]: 1.02
SMILES: Oc1ccc(Cn2cc[nH]c2=S)cc1
Decrease (Rattus norvegicus [1]): 22 mmHg
Increase (Rattus norvegicus [5]): 92%

IC50 [31]: 2.2 µM
SMILES: Oc1ccc(Cn2cc[nH]c2=S)cc1O

inhibition [9]: 14%
SMILES: S=c1[nH]ccn1Cc1ccccc1Cl

inhibition [9]: 43%
Kis [23]: 3.42 µM
SMILES: S=c1[nH]ccn1Cc1ccc(Br)cc1

IC50 [33]: 96 µM
SMILES: S=c1[nH]ccn1Cc1ccc(Cl)cc1

IC50 [35]: 49 µM
SMILES: Cc1cc(Cn2cc[nH]c2=S)ccc1O

Kis [2]: 0.108 µM
logP [6]: 1.7
IC50 [36]: 5.6 µM
SMILES: Fc1cccc(Cn2cc[nH]c2=S)c1
Increase (Rattus norvegicus [5]): 364%

IC50 [38]: 580 µM
SMILES: Oc1ccccc1Cn1cc[nH]c1=S

IC50 [39]: 12 µM
SMILES: Oc1ccc(Cn2cc[nH]c2=S)cc1Br
